These results are taken from ChEMBL document CHEMBL2321857, “Synthesis, topoisomerase-targeting activity and growth inhibition of lycobetaine analogs” (Bioorg Med Chem, 2013).

Calls of active or inactive are those of the source. The rule behind the calls is not given here.

The target of assay [1] is DNA topoisomerase 2-beta (Homo sapiens) (UniProt Q02880). Kind of assay: Inhibition of human recombinant topoisomerase 2beta-mediated decatenation of kDNA at 30 uM after 60 mins by ethidium bromide staining based gel electrophoresis analysis. In outline: (§1)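 Recombinant human topo IIα or IIβ (40 ng) was incubated with 200 ng Crithidia kDNA. Buffer: 50 mM Tris/HCl pH 7.9, 120 mM KCl, 10 mM MgCl2, 1 mM ATP, 0.5 mM DTT, 0.5 mM EDTA, 0.03 mg/mL BSA. Incubation 60 min at 37 °C. Stopped with proteinase K/SDS, digested 30 min, run on 1% agarose and stained with ethidium bromide. Decatenated minicircle signal as T/C% vs DMSO; three experiments.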

In assay [2] the target is DNA topoisomerase 2-alpha (Homo sapiens) (UniProt P11388). Kind of assay: Inhibition of human recombinant topoisomerase 2alpha-mediated decatenation of kDNA at 50 uM after 60 mins by ethidium bromide staining based gel electrophoresis analysis. In short, it runs like this: as §1
Assay [3] has as its target T1, DNA topoisomerase 1 (Homo sapiens) (UniProt P11387).
T1 sequence (whole entry): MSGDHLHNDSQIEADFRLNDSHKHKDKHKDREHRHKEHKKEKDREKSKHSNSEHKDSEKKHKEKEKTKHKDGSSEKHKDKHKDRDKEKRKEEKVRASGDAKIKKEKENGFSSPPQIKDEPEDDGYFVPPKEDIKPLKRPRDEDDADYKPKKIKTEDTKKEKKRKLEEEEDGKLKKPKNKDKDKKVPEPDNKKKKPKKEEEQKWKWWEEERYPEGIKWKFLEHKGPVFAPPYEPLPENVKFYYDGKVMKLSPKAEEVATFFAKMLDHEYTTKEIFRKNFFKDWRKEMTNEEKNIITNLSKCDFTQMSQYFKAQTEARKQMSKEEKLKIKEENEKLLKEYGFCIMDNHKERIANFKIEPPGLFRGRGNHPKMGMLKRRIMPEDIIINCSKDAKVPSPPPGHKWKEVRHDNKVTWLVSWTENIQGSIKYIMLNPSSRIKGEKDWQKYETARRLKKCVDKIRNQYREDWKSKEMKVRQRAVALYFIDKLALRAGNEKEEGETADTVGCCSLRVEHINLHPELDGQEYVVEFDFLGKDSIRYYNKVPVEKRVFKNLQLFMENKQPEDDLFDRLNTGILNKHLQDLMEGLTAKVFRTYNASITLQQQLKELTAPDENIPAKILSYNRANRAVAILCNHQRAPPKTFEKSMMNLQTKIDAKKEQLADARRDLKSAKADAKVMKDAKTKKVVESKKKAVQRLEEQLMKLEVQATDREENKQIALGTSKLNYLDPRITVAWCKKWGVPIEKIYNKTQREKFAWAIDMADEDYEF
Put plainly: Inhibition of human recombinant topoisomerase 1-mediated relaxation of supercoiled pUC18 plasmid DNA in human MCF7 cells nuclear extracts at 10 uM after 30 mins by ethidium bromide staining based gel electrophoresis analysis. Type of assay: cell-free. In outline:
(§2)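 Topo I activity came from MCF-7 nuclear extract (0.3 µL) acting on 250 ng supercoiled pUC18. Buffer: 10 mM Tris/HCl pH 7.9, 50 mM KCl, 10 mM MgCl2, 0.5 mM DTT, 0.5 mM EDTA, 0.03 mg/mL BSA, no ATP. Incubation 30 min at 37 °C. Stopped with SDS, then proteinase K digest. Run on 1% agarose TAE gel and stained with ethidium bromide afterward. Scored as lowest inhibiting concentration from 10, 30, 50 or 100 µM.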

Assay [4] is described as follows: Growth inhibition of human GXF251L cells after 72 hrs by SRB assay. Type of assay: functional. The settings on record: GXF 251L. In short, it runs like this: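 GXF251L gastric xenograft-derived cells in RPMI-1640 with 10% FCS were seeded at 6000 cells/well and grown 24 h. They were then exposed 72 h in serum-containing medium with 1% DMSO final. Cells were fixed with TCA for 1 h at 4 °C and stained with 0.4% SRB. Dye was dissolved in 10 mM Tris pH 10.5 and read at 570 nm. IC50 vs DMSO control; three independent experiments.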
(The SRB assay estimates cell density from bound dye.)

Assay [5] concerns the target T1, DNA topoisomerase 1 (Homo sapiens). Kind of assay: Stabilization of topoisomerase 1/DNA complex in human A431 cells. The class given is cell-based. The settings on record: A-431. In short, it runs like this: (§3)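 A431 cells were grown 72 h, then treated 1 h serum-free (10–100 µM; 1% DMSO control). Cells were lysed in sarkosyl TE buffer, and lysate was spun on a CsCl step gradient at 100,000 × g for 24 h at 20 °C. Fractions were measured by A260 and slot-blotted. Topo I, IIα or IIβ was immunodetected by chemiluminescence and expressed as T/C% per DNA content. Three experiments.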

The target in assay [6] is DNA topoisomerase 2-beta (Homo sapiens) (UniProt Q02880). Put plainly: Inhibition of topoisomerase 2beta in human A431 cells assessed as DNA peak fractions level after 1 hr by ICE assay. The class given is cell-based. The settings on record: A-431. In outline:
as §3

The target in assay [7] is DNA topoisomerase 2-alpha (Homo sapiens) (UniProt P11388). Put plainly: Inhibition of topoisomerase 2alpha in human A431 cells assessed as DNA peak fractions level after 1 hr by ICE assay. Type of assay: cell-based. The settings on record: A-431. In short, it runs like this:
as §3

For assay [8], the target named is T1, DNA topoisomerase 1 (Homo sapiens). Kind of assay: Inhibition of human recombinant topoisomerase 1-mediated relaxation of supercoiled pUC18 plasmid DNA in human MCF7 cells nuclear extracts at 100 uM after 30 mins by ethidium bromide staining based gel electrophoresis analysis. The class given is cell-free. In outline:
as §2

In assay [9] the target is DNA topoisomerase 2-beta (Homo sapiens) (UniProt Q02880). Put plainly: Inhibition of human recombinant topoisomerase 2beta-mediated decatenation of kDNA at 100 uM after 60 mins by ethidium bromide staining based gel electrophoresis analysis. In outline: as §1
Assay [10] has as its target DNA topoisomerase 2-alpha (Homo sapiens) (UniProt P11388). Kind of assay: Inhibition of human recombinant topoisomerase 2alpha-mediated decatenation of kDNA at 100 uM after 60 mins by ethidium bromide staining based gel electrophoresis analysis. In outline: as §1
For assay [11], the target named is DNA topoisomerase 2-beta (Homo sapiens) (UniProt Q02880). Kind of assay: Inhibition of human recombinant topoisomerase 2beta-mediated decatenation of kDNA up to 50 uM after 60 mins by ethidium bromide staining based gel electrophoresis analysis. In short, it runs like this:
as §1

In assay [12] the target is DNA topoisomerase 2-alpha (Homo sapiens) (UniProt P11388). Put plainly: Inhibition of human recombinant topoisomerase 2alpha-mediated decatenation of kDNA up to 50 uM after 60 mins by ethidium bromide staining based gel electrophoresis analysis. In outline:
as §1

Assay [13] concerns the target T1, DNA topoisomerase 1 (Homo sapiens). Put plainly: Inhibition of human recombinant topoisomerase 1-mediated relaxation of supercoiled pUC18 plasmid DNA in human MCF7 cells nuclear extracts at 50 uM after 30 mins by ethidium bromide staining based gel electrophoresis analysis. The class given is cell-free. In short, it runs like this: as §2

Sequence of DNA topoisomerase 2-alpha (Homo sapiens) (P11388 whole entry): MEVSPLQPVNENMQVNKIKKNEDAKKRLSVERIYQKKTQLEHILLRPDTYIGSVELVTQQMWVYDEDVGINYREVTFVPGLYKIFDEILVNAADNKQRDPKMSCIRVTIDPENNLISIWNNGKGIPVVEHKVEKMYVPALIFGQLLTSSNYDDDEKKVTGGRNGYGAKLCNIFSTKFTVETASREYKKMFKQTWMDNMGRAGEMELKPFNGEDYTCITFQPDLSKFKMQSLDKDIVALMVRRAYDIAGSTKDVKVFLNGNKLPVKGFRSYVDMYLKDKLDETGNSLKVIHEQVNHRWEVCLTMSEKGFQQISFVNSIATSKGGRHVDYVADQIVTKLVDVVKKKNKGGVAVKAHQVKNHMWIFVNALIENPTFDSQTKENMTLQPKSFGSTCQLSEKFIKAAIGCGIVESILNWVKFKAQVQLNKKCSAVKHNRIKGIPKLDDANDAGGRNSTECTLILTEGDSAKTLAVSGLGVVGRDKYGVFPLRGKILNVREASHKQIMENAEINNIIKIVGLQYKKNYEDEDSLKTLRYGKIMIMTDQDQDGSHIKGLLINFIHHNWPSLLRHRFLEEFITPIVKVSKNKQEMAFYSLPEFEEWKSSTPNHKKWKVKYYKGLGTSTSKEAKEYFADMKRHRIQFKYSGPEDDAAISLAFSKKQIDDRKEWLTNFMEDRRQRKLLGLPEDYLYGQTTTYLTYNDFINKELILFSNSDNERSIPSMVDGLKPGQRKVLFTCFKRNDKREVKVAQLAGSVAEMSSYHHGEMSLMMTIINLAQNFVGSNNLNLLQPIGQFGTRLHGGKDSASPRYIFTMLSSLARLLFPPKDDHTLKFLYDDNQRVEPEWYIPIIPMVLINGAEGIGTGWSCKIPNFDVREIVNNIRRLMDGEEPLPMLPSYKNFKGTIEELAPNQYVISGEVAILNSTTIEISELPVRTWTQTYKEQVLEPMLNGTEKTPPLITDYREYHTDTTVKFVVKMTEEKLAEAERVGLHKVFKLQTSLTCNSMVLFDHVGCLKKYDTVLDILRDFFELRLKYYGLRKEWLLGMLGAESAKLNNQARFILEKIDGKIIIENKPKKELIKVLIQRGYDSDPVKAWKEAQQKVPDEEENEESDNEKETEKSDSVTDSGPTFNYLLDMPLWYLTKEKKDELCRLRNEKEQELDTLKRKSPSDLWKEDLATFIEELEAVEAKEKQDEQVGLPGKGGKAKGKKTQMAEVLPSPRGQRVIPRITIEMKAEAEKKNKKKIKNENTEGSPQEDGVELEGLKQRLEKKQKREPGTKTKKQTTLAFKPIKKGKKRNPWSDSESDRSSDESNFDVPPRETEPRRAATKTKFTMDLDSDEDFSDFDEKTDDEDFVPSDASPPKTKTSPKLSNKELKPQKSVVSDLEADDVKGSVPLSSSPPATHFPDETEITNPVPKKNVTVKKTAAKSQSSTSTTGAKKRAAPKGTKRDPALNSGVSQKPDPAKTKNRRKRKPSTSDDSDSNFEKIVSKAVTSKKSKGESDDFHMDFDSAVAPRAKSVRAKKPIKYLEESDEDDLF
Sequence of DNA topoisomerase 2-beta (Homo sapiens) (Q02880 whole entry): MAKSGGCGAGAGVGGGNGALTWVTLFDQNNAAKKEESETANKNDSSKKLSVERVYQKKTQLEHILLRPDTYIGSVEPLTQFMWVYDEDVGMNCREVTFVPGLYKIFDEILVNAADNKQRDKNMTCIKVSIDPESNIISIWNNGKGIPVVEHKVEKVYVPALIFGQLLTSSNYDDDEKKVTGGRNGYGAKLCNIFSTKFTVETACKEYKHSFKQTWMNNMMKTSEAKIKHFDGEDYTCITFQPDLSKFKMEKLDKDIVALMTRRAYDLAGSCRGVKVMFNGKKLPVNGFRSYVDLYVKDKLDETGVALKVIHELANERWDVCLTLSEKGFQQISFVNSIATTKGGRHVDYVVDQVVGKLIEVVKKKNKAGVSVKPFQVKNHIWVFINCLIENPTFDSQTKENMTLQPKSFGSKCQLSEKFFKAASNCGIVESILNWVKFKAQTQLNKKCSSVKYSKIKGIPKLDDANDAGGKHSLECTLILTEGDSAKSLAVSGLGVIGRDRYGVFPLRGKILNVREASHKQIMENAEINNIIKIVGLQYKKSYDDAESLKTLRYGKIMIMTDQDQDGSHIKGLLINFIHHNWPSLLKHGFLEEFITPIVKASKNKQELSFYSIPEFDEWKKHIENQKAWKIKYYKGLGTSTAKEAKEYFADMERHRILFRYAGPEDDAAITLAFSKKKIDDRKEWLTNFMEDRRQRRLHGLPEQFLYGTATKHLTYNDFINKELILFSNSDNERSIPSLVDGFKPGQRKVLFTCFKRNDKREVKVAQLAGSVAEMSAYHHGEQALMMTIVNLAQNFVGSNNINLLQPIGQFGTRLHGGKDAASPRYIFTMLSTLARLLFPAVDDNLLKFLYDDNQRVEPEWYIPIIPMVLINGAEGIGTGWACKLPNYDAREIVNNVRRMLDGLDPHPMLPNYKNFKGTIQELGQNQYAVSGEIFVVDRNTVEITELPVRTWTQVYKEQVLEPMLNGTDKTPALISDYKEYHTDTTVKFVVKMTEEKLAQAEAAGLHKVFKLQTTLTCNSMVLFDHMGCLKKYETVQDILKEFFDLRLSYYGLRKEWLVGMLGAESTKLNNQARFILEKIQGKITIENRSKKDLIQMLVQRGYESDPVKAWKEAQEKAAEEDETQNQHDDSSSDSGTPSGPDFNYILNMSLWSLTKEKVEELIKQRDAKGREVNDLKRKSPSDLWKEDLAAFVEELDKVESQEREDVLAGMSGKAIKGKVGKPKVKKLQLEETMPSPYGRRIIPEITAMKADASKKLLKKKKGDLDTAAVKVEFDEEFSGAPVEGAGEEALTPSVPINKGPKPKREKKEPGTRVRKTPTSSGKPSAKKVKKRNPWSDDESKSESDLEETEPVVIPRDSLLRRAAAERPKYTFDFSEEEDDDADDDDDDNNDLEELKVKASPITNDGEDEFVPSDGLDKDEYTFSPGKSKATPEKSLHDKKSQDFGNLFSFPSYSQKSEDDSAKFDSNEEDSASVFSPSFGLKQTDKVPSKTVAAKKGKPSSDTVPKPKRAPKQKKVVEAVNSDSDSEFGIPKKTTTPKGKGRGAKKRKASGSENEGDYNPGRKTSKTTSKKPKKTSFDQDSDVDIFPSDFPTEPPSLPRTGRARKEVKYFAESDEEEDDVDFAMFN

As to `Oc1cc2c3c(c1)c1cc4c(cc1c[n+]3CC2)OCO4` [LYCOBETAINE], the inhibition entry in assay [1], in assay [2] and in assay [3] was “Active” throughout. Also, in assay [4], half-maximal inhibition (IC50) was put at 3.2 µM. Further, the outcome in assay [5] was inactive. Further, the inhibition entry in [6] and in [7] was “Dose-dependent effect” throughout.
Consider `C[n+]1cc2cc3c(cc2c2cc(O)ccc21)OCO3`, for which the inhibition result in [1], in assay [2] and in [3] was “Active” in each case. Besides, the IC50 (in general, the concentration that gives 50% inhibition) in [4] was 1.6 µM.
For the compound `COc1ccc2ncc3cc(OC)c(OC)cc3c2c1`, in [8], the inhibition entry was “inactive”. In addition, the IC50 in assay [4] is 41.1 µM.
As to `COc1ccc2c(c1)c[n+](C)c1ccc(O)cc21`, the inhibition result in assay [9] and in assay [10] was “inactive” throughout. Also, the inhibition entry in assay [3] was “Active”. For the same compound, in assay [4], the half-maximal inhibitory concentration (IC50) is 5.4 µM.
Take `COc1ccc2c(c1)c1cc(OC)c(OC)cc1c[n+]2C`: the inhibition result in [10] and in [3] was “Active” throughout. In addition, in [4], the midpoint of inhibition, the IC50, lay at 7.8 µM.
In the case of `COc1ccc2c[n+](C)c3ccc(O)cc3c2c1`, the inhibition entry in assay [11], in assay [12] and in assay [8] was “inactive” in each case. For the same compound, the midpoint of inhibition in assay [4], the IC50, lay at 8.4 µM.
As for `Oc1ccc2ncc3cc4c(cc3c2c1)OCO4`, the inhibition result in [8] was “inactive”. In assay [4], this compound yielded an IC50 of 17.3 µM.
The corresponding values for `COc1ccc2ncc3cc4c(cc3c2c1)OCO4` are “inactive” and 12.1 µM.
`COc1ccc2c(c1)c1cc3c(cc1c[n+]2C)OCO3`: the inhibition entry in assay [1], in assay [2] and in assay [3] was “Active” each time. Besides, in assay [4], the IC50 is 0.9 µM.
Turning to `COc1ccc2cnc3ccc(O)cc3c2c1`, in assay [8], the inhibition entry was “inactive”. Further, half-maximal inhibition in assay [4] (IC50) required 40.6 µM.
Take `COc1ccc2c(c1)c1ccccc1c[n+]2C`: the inhibition result in assay [9], in [10] and in assay [3] was “Active” each time. Further, in assay [4], the concentration for half-maximal inhibition (IC50) was 4 µM.
`C[n+]1cc2cc3c(cc2c2ccccc21)OCO3`: the inhibition result in assay [11] and in [12] was “inactive” each time. For the same compound, the inhibition result in assay [3] was “Active”. Besides, the IC50 in [4] is 1.9 µM.
`c1ccc2c(c1)ncc1cc3c(cc12)OCO3` [TRISPHAERIDINE]: the inhibition result in assay [8] is “inactive”. For the same compound, in [4], half-maximal inhibition (IC50) was put at 12 µM.
The corresponding values for `COc1ccc2c(cnc3ccc(O)cc32)c1` are “inactive” and over 50 µM.
The like results for `COc1cc2cnc3ccc(O)cc3c2cc1OC` were, in that order, “inactive” and 26 µM.
Take `COc1cc2c[n+](C)c3ccc(O)cc3c2cc1OC`: the inhibition result in [9] and in assay [10] was “inactive” throughout. The inhibition result in assay [13] is “Active”. The 50% inhibitory concentration (IC50) in [4] is 18.8 µM.
